ChEMBL document CHEMBL5346888, “Insight into non-nucleoside triazole-based systems as viral polymerases inhibitors” (Eur J Med Chem, 2023)

Assays:
[1] = target: Hepatitis C virus NS5B RNA-dependent RNA polymerase (Hepatitis C virus, UniProt Q8JXU8); experiment: Inhibition of Hepatitis C virus NS5B polymerase; design: species or system Hepacivirus hominis
[2] = target: Hepatitis C virus NS5B RNA-dependent RNA polymerase (Hepatitis C virus) (UniProt Q8JXU8); experiment: Inhibition of Hepatitis C virus NS5B polymerase at 100 uM relative to control; conditions: Hepacivirus hominis
[3] = Selectivity index, ratio of CC50 for cytotoxicity against human MT4 cells assessed as reduction in cell viability to EC50 for antiviral activity against wild type HIV-1 IIIB infected in human MT4 cells; format: toxicity, cell-based; conditions: read-out: Ratio CC50/EC50
Outline: (§1)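 MT-4 cells infected with wild-type HIV-1 IIIB, or with RES056 (K103N + Y181C double RT mutant) for the SI ratio line. Antiviral activity and cytotoxicity were both read by the tetrazolium (MTT) colorimetric method. […] SI was calculated as CC50/EC50.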

[4] = Selectivity index, ratio of CC50 for cytotoxicity against human MT4 cells assessed as reduction in cell viability to EC50 for antiviral activity against HIV-1 RES056 infected in human MT4 cells; format: toxicity, cell-based; conditions: read-out: Ratio CC50/EC50; outline: as §1
[5] = test system: Human immunodeficiency virus 1; experiment: Antiviral activity against wild type HIV-1 infected in human HeLa cells assessed as reduction in viral growth; format: functional, organism-based; conditions: Human immunodeficiency virus 1, HeLa
[6] = test system: Human immunodeficiency virus 1; experiment: Antiviral activity against HIV-1 harboring K103 N/Y181C double mutant infected in human HeLa cells assessed as reduction in viral growth; format: functional, organism-based; conditions: Human immunodeficiency virus 1, HeLa
SARS-CoV-2 = experiment: Antiviral activity against SARS-CoV-2 infected in African green monkey Vero E6 cells assessed as inhibition of virus growth; format: functional, organism-based; conditions: Severe acute respiratory syndrome coronavirus 2, Vero C1008
[7] = Selectivity index, ratio of CC50 for cytotoxicity against African green monkey Vero E6 cells assessed as reduction in cell viability to EC50 for antiviral activity against SARS-CoV-2 infected in African green monkey Vero E6 cells assessed as inhibition of virus growth; format: toxicity, cell-based, Vero C1008; conditions: read-out: Ratio CC50/EC50
[8] = test system: Human immunodeficiency virus 1; experiment: Antiviral activity against wild type HIV-1 IIIB infected in human MT4 cells assessed as reduction in virus-induced cytopathicity by MTT assay; format: functional, organism-based; conditions: Human immunodeficiency virus 1, IIIB; outline: as §1
[9] = Cytotoxicity against dog MDCK cells assessed as reduction in cell viability; format: toxicity, cell-based, Canis lupus familiaris
[10] = test system: Human immunodeficiency virus 1; experiment: Antiviral activity against HIV-1 harboring reverse transcriptase K103N mutant infected in human MT4 cells assessed as reduction in virus-induced cytopathic effect; format: functional, organism-based; conditions: Human immunodeficiency virus 1, MT4
[11] = test system: Human immunodeficiency virus 1; experiment: Antiviral activity against HIV-1 harboring reverse transcriptase E138K mutant infected in human MT4 cells assessed as reduction in virus-induced cytopathic effect; format: functional, organism-based; conditions: Human immunodeficiency virus 1, MT4
[12] = test system: Human immunodeficiency virus 1; experiment: Antiviral activity against HIV-1 harboring reverse transcriptase Y181C mutant infected in human MT4 cells assessed as reduction in virus-induced cytopathic effect; format: functional, organism-based; conditions: Human immunodeficiency virus 1, MT4
[13] = test system: Human immunodeficiency virus 1; experiment: Antiviral activity against HIV-1 harboring reverse transcriptase Y188L mutant infected in human MT4 cells assessed as reduction in virus-induced cytopathic effect; format: functional, organism-based; conditions: Human immunodeficiency virus 1, MT4
[14] = test system: Human immunodeficiency virus 1; experiment: Antiviral activity against HIV-1 harboring reverse transcriptase F227L/V106A double mutant infected in human MT4 cells assessed as reduction in virus-induced cytopathic effect; format: functional, organism-based; conditions: Human immunodeficiency virus 1, MT4
CYP2D6 = CYP2D6 (Homo sapiens, UniProt P10635); experiment: Inhibition of CYP2D6 (unknown origin); format: ADME
[15] = Selectivity index, ratio of CC50 for cytotoxicty against human Huh-7 cells to EC50 for antiviral activity against HCV infected in human Huh-7 cells assessed as reduction in viral infection; format: toxicity, cell-based; conditions: read-out: Ratio CC50/EC50
Hepatitis C virus = experiment: Antiviral activity against HCV assessed as reduction in viral growth; format: functional, organism-based, Hepacivirus hominis
Huh-7 = experiment: Anticancer activity against human Huh-7 cells measured after 72 hrs; format: functional, cell-based; conditions: Huh-7, 72 h
Human orthopneumovirus = experiment: Antiviral activity against RSV A infected in human HEp-2 cells assessed as inhibition of virus-induced cytopathogenic effect; format: functional, organism-based; conditions: human respiratory syncytial virus
[16] = Antiviral activity against RSV B infected in human HEp-2 cells assessed as inhibition of virus-induced cytopathogenic effect; format: functional, cell-based; conditions: human respiratory syncytial virus
[17] = Cytotoxicity against human HeLa cells assessed as reduction in cell viability incubated for 48 hrs by cellTiter-glo assay; format: toxicity, cell-based
[18] = test system: Human immunodeficiency virus 1; experiment: Antiviral activity against HIV-1 harboring K103N/Y181C double mutant infected in human HeLa cells assessed as reduction in viral growth incubated for 48 hrs by bright-glo luciferase assay; format: functional, organism-based; conditions: Human immunodeficiency virus 1, HeLa
[19] = test system: Human immunodeficiency virus 1; experiment: Antiviral activity against wild type HIV-1 infected in human HeLa cells assessed as reduction in viral growth incubated for 48 hrs by bright-glo luciferase assay; format: functional, organism-based; conditions: Human immunodeficiency virus 1, HeLa
Influenza A virus [20] = experiment: Antiviral activity against influenza A H1N1 infected in MDCK cells assessed as reduction in viral replication by plaque reduction assay; format: functional, organism-based
[21] = Cytotoxicity against dog MDCK cells assessed as reduction in cell viability by MTT assay; format: toxicity, cell-based, Canis lupus familiaris
[22] = Selectivity index, ratio of CC50 for cytotoxicity against dog MDCK cells assessed as reduction in cell viability by MTT assay to EC50 for antiviral activity against influenza A H1N1 infected in MDCK cells assessed as reduction in viral replication by plaque reduction assay; format: toxicity, cell-based; conditions: read-out: Ratio CC50/EC50
Influenza A virus [23] = experiment: Antiviral activity against Influenza A virus H9N2 infected in MDCK cells assessed as inhibition of viral replication; format: functional, organism-based
[24] = Cytotoxicity against human MT4 cells assessed as reduction in cell viability; format: toxicity, cell-based; outline: as §1

Sequence of Hepatitis C virus NS5B RNA-dependent RNA polymerase (Q8JXU8 whole entry): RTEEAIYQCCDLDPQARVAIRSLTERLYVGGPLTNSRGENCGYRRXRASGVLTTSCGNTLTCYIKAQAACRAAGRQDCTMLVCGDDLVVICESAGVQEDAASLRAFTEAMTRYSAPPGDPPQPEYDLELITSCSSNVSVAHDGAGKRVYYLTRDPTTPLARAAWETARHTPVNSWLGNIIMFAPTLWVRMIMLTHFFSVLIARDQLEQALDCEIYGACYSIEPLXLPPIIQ
Sequence of Hepatitis C virus NS5B RNA-dependent RNA polymerase (Hepatitis C virus) (Q8JXU8 as listed by the source): as the sequence (Q8JXU8 whole entry) above
Sequence of CYP2D6 (P10635 whole entry): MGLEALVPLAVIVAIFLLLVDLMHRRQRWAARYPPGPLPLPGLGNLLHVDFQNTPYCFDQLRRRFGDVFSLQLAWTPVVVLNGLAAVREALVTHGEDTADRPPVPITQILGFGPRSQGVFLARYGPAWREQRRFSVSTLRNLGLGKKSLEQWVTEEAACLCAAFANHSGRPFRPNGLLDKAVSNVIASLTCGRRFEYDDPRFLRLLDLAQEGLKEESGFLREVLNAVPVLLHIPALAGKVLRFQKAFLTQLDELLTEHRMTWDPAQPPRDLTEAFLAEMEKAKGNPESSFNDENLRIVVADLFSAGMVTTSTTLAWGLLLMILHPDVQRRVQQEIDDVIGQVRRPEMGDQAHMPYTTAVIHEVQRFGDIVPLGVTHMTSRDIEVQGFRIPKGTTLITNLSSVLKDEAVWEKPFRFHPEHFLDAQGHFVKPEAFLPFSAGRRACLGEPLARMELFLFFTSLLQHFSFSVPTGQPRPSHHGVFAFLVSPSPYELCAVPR

SMILES: CCc1cc(CC[C@@]2(C3CCCC3)CC(O)=C(Cc3nc4nc(C)cc(C)n4n3)C(=O)O2)cc(CC)n1
- IC50 [1]: 12 nM

SMILES: CCc1cccc2c3c([nH]c12)C(CC)(Cc1n[nH]c(=S)n1Cc1ccccc1)OCC3 (stereo unspecified)
- inhibition [2]: 3.78%

SMILES: Cc1cc(C)c(Oc2cc(Nc3ccc(C#N)cc3)ncc2C(=O)NCc2cn(CCC#N)nn2)c(C)c1
- selectivity ratio [3]: 2040
- selectivity ratio [4]: 17

SMILES: Cc1ccc(NC(=O)CSc2nnc(C)n2-c2ccccc2)c(Br)c1
- EC50 [5]: 100 nM
- EC50 [6]: 1300 nM

SMILES: O=C(OCc1cn(-c2ccccc2Cl)nn1)c1cnccn1
- IC50 (SARS-CoV-2): 952 nM
- selectivity ratio [7]: 3.7

SMILES: CCc1cc(CCC2(C3CCCC3)CC(O)=C(Cc3nc4nc(C)cc(C)n4n3)C(=O)O2)cc(CC)n1 (stereo unspecified)
- IC50 [1]: 16 nM

SMILES: O=C(OCc1cn(-c2ccc(F)cc2)nn1)c1cnccn1
- IC50 (SARS-CoV-2): 12200 nM
- selectivity ratio [7]: 0.3

SMILES: Cc1cc(C)c(Oc2cc(Nc3ccc(C#N)cc3)ncc2C(=O)NCc2cn(CC(=O)N3CCOCC3)nn2)c(C)c1
- EC50 [8]: 20 nM
- selectivity ratio [3]: 9280
- selectivity ratio [4]: 12

SMILES: COc1ccc(C(=O)Nc2nc3n(n2)C(c2ccccc2)C=C(C)N3)cc1 (stereo unspecified)
- CC50 [9]: > 250000 nM

SMILES: CC(C)Nc1cccnc1N1CCN(C(=O)c2cc3cc(NS(C)(=O)=O)ccc3[nH]2)CC1 [DELAVIRDINE]
- EC50 [8]: 38 nM
- selectivity ratio [3]: 733
- EC50 [10]: 3000 nM
- EC50 [11]: 51 nM
- EC50 [12]: 2460 nM
- EC50 [13]: 840 nM
- EC50 [14]: 2270 nM

SMILES: CCCCn1c(CC2(CC)OCCc3c2[nH]c2c(CC)cccc32)n[nH]c1=S (stereo unspecified)
- inhibition [2]: 72.3%
- IC50 [1]: 25400 nM

SMILES: Cc1cc(C)n2nc(CC3=C(O)CC(CCc4ccc(C(C)(C)O)c(F)c4)(C4CCCC4)OC3=O)nc2n1 (stereo unspecified)
- IC50 [1]: 140 nM
- IC50 (CYP2D6): > 6000 nM

SMILES: O=C(OCc1cn(-c2ccc([N+](=O)[O-])cc2)nn1)c1cnccn1
- IC50 (SARS-CoV-2): 477 nM
- selectivity ratio [7]: 10.3

SMILES: O=C(CC(=O)c1nnc[nH]1)c1ccc(OCc2ccc(F)cc2)cc1
- selectivity ratio [15]: > 128

SMILES: CCc1cc(CC[C@]2(C3CCCC3)CC(O)=C(Cc3nc4nc(C)cc(C)n4n3)C(=O)O2)cc(CC)n1 [FILIBUVIR]
- IC50 [1]: 7 nM

SMILES: Cc1cc(C)c(Oc2cc(Nc3ccc(C#N)cc3)ncc2C(=O)NCc2cn(CC(=O)N3CCCC3)nn2)c(C)c1
- EC50 [8]: 20 nM
- selectivity ratio [3]: 2100
- selectivity ratio [4]: 41

SMILES: Cc1cc(C)n2nc(CC3=C(O)CC(CCc4ccc(C(C)(C)C#N)c(F)c4)(C4CCCC4)OC3=O)nc2n1 (stereo unspecified)
- IC50 [1]: 3 nM
- EC50 (Hepatitis C virus): 15 nM

SMILES: CCc1cccc2c3c([nH]c12)C(CC)(Cc1n[nH]c(=S)n1C)OCC3 (stereo unspecified)
- inhibition [2]: 78.9%
- IC50 [1]: 14800 nM
- EC50 (Huh-7): 4290 nM

SMILES: CCC(C#N)(CC)c1ccc(CCC2(C3CCCC3)CC(O)=C(Cc3nc4nc(C)cc(C)n4n3)C(=O)O2)cc1F (stereo unspecified)
- IC50 [1]: 5 nM
- IC50 (CYP2D6): > 6000 nM

SMILES: O=C(OCc1cn(-c2ccc(Cl)cc2)nn1)c1cnccn1
- IC50 (SARS-CoV-2): 1150 nM
- selectivity ratio [7]: 1.7

SMILES: CCCn1c(CC2(CC)OCCc3c2[nH]c2c(CC)cccc32)n[nH]c1=S (stereo unspecified)
- inhibition [2]: 69%
- IC50 [1]: 26000 nM

SMILES: COc1cc(-c2noc(-c3nnn(-c4ccccc4Cl)c3C)n2)cc(OC)c1OC
- EC50 (Human orthopneumovirus): 1000 nM
- EC50 [16]: 1000 nM

SMILES: CCc1cccc2c3c([nH]c12)C(CC)(Cc1n[nH]c(=S)n1-c1ccccc1)OCC3 (stereo unspecified)
- inhibition [2]: 49.5%

SMILES: COc1ccccc1-n1cc(COC(=O)c2cnccn2)nn1
- IC50 (SARS-CoV-2): 1080 nM
- selectivity ratio [7]: 2.1

SMILES: COc1ccc(-n2cc(COC(=O)c3cnccn3)nn2)cc1
- IC50 (SARS-CoV-2): 120 nM
- selectivity ratio [7]: 3.2

SMILES: NC(=O)c1nc(F)cnc1O
- IC50 (SARS-CoV-2): 1380 nM
- selectivity ratio [7]: 3.8

SMILES: NS(=O)(=O)c1ccc(NC(=O)CSc2nnc(Br)n2-c2ccc(C3CC3)c3ccccc23)c(Cl)c1
- CC50 at 48 h [17]: ≥ 3000 nM
- EC50 [18]: 0.23 nM
- EC50 [19]: 0.14 nM

SMILES: CCc1cccc2c3c([nH]c12)C(CC)(Cc1n[nH]c(=S)n1CC)OCC3 (stereo unspecified)
- inhibition [2]: 74.6%
- IC50 [1]: 21600 nM

SMILES: CCc1c(C)nc2nnc(-c3ccccc3Cl)n2c1O
- EC50 (Influenza A virus [20]): 550 nM
- CC50 [21]: 125000 nM
- selectivity ratio [22]: 227
- EC50 (Influenza A virus [23]): 90 nM

SMILES: CCc1cccc2c3c([nH]c12)C(CC)(Cc1n[nH]c(=S)n1C1CCCCC1)OCC3 (stereo unspecified)
- inhibition [2]: 45.6%

SMILES: C=CCn1c(CC2(CC)OCCc3c2[nH]c2c(CC)cccc32)n[nH]c1=S (stereo unspecified)
- inhibition [2]: 58.2%
- IC50 [1]: 40300 nM

SMILES: Cc1ccnc2c1NC(=O)c1cccnc1N2C1CC1 [NEVIRAPINE]
- CC50 [24]: > 15000 nM
